Assay outcomes: PubChem, several laboratories
HSV replic up = enhancers of HSV replication in host cells, fold increase, host cell viability; HSV replication augmentation in cells; maximum fold increase; actives 0.005% (n = 220,000); AID 1956, 2009; in the data active = maximum fold increase above about 1.5; tested in PC3 cells
MDM2 E3 inh = MDM2-luciferase reporter signal enhancers, primary screen, MDM2 E3 ligase inhibitor project, cell-based, luminescence, 1536-well; signal enhancement, % at 5 µM; actives 0.11% (n = 210,000); AID 1230, 2008; E3 ubiquitin-protein ligase Mdm2 (Homo sapiens), Q00987; cell-based MDM2 ubiquitination luciferase reporter, 2 h; 0 = plate control, 100 = twice control, blank-subtracted;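 active = signal enhancement of 30% or more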;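 also: luminescence tracks abundance of the self-degrading MDM2-luciferase fusion protein; higher signal means inhibition of MDM2 E3 ligase activity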
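Assay system: stable mammalian line carrying autodegrading MDM2–luciferase fusion reporter; amount: 2000 cells seeded into each well; buffer or medium: DMEM; benchmarks: plate control and blank wells; signal: luciferase luminescence; timing: 2 h compound exposure at 37 °C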
Hsp70 activator = Hsp70 transcriptional activators, primary screen, cell-based, HeLa, Hsp70 promoter luciferase, luminescence, 10 µM | actives 0.04% (n = 200,000) | activation, % at 10 µM | HeLa Hsp70 promoter luciferase reporter; scaled: vehicle 0, proteasome-inhibitor control 100% | AID 1203, 2008;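 active = activation above the mean across all tested compounds plus 3 SD, cutoff set per campaign, cut at about 5.5% in these data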
Rad51 HR inh = human RAD51 strand exchange inhibitors, primary screen, biochemical, fluorescence | inhibition, % at 10 µM | actives 0.085% (n = 200,000) | DNA repair protein RAD51 homolog 1 (Homo sapiens), Q06609 | hRad51 DNA strand exchange, fluorescence dequenching;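 active = inhibition above 40% at the single screening dose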
Target sequence (Q06609 whole entry, looked up): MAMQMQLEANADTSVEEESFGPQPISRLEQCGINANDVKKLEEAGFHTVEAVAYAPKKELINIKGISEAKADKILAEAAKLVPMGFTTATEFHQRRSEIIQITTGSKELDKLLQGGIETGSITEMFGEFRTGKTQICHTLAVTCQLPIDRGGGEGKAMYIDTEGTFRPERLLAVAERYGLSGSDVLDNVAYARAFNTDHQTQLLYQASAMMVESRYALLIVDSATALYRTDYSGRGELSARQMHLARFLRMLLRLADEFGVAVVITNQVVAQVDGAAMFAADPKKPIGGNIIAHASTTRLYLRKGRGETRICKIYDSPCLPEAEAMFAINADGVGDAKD
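material = hRad51 filaments on single-stranded DNA | timing = filaments 15 min 37 °C, then compound 30 min | signal = FRET fluorescence dequenching, excitation 485 nm, emission 520 nm | benchmarks = control wells and blank wells on each plate | evaluation = percent inhibition relative to plate controls and blanks | compound = 10 µM final, single point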
HSF1 inh = HSF1 inhibitors in luciferase reporter cells, primary screen, cell-based, NIH3T3, luminescence. NIH3T3-HGL HSE-luciferase, MG132-induced, luminescence 8 h; hits give low values. activity change, negative = inhibition, % at 7.5 µM (by protocol). actives 0.77% (n = 300,000). AID 2098, 2009;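 active = more than half of replicate wells show activity change below -50%, luminescence cut by over half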;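 also: luciferase reports HSF-1 transcriptional activity via heat shock element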
HSF-1 act = HSF-1 activators, primary screen, NIH3T3-HGL cells, MG132 stress, luminescence, single point | NIH3T3-HGL HSF-1 luciferase reporter, 8 h; 100% = twice DMSO control signal | activation, % at 9 µM | actives 1.7% (n = 300,000);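 active = mean replicate activation of at least 50% with a set share of replicates each reaching 50%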
Large screens that a line does not name were inactive. Shown are actives, neighbours in structure and some others; about 2.6% of the full set was active somewhere.

O=C(/C=C/c1ccc([N+](=O)[O-])s1)N1CCCCC1	HSF-1 act 61.0
N#Cc1ccc(CSc2nc(N)cc(N)n2)cc1	HSF-1 act 74 (no result: HSV replic up, MDM2 E3 inh, Hsp70 activator, Rad51 HR inh)
COc1ccc(-c2nc3cc(C)ccn3c2NCc2ccc3c(c2)OCO3)cc1	HSF-1 act 54.6
O=C(Nc1ccncc1)c1ccccc1Cl	none (no result: HSV replic up, MDM2 E3 inh, Hsp70 activator, Rad51 HR inh)
OCC[C@@H]1C[C@H](O)[C@@H](O)[C@]2(Cc3ccccc3CO2)O1	none (no result: HSV replic up, MDM2 E3 inh, Hsp70 activator, Rad51 HR inh)
COc1ccc(-n2nc(C(=O)NCC(=O)NCCN(C)C)c3ccccc3c2=O)c(OC)c1	none (no result: HSV replic up, MDM2 E3 inh, Hsp70 activator, Rad51 HR inh)
CCCCN(C)C(=S)Nc1ccsc1C(=O)OC	none
CCN(CC)S(=O)(=O)c1cccc(NC(=O)CN2C(=O)c3ccc([N+](=O)[O-])cc3C2=O)c1	none
O=C(CSc1nnc(-c2cccnc2)n1C1CCCCC1)NC1CCCCC1	MDM2 E3 inh 35.6
COc1ccc(CNC(=O)C2CCN(S(=O)(=O)c3ccc4c(c3)C(C)(C)C(=O)N4C)CC2)cc1	HSF1 inh -84.3 (no result: HSV replic up, MDM2 E3 inh, Hsp70 activator, Rad51 HR inh)
COc1ccc(C(=O)CN2CCN(S(=O)(=O)c3cccc([N+](=O)[O-])c3)CC2)cc1	none
Cc1ccc(/C=N/Nc2cccc(C(=O)O)c2)s1	none
CCOC(=O)c1sc(Nc2ccccc2Cl)nc1C	none (no result: MDM2 E3 inh, Hsp70 activator)
NC(=O)CSc1nnc(SCc2ccc(F)cc2)s1	none
c1ccc2c(c1)CC1(CCCCC1)n1nnnc1-2	HSF1 inh -59 (no result: MDM2 E3 inh)
CC1CC2C3CCC4=CC(=O)C=CC4(C)C3(F)C(O)CC2(C)C1(O)C(=O)CO (configuration not stated)	HSF1 inh -54 (no result: Hsp70 activator, Rad51 HR inh)
Cc1nc(N2CCN(c3ccccn3)CC2)c2c(C)c(C(=O)N3CCN(c4cccc(Cl)c4)CC3)sc2n1	none (no result: HSV replic up, MDM2 E3 inh, Hsp70 activator, Rad51 HR inh)
O=C(N[C@H](CO)Cc1ccccc1)c1ccco1	none (no result: MDM2 E3 inh, Hsp70 activator)
Cc1cc(C)c(C(=O)/C=C/c2cccc3ccccc23)c(=O)[nH]1	HSF-1 act 83.8
CC(=O)Nc1ccc(OS(=O)(=O)c2ccccc2C)cc1	HSF1 inh -91.4
CC1CCCN(C(=O)Cn2nnc(-c3ccccc3F)n2)C1 (configuration not stated)	none (no result: HSV replic up, MDM2 E3 inh, Hsp70 activator, Rad51 HR inh)
CC1CCCN(C(=O)c2ccc(-c3ccccc3Cl)o2)C1 (configuration not stated)	HSF-1 act 58.2 (no result: HSV replic up, MDM2 E3 inh, Hsp70 activator, Rad51 HR inh)
COc1ccc(Cl)c2c1[nH]c1nc(SCc3ccccn3)nnc12	HSF-1 act 103.4
Cc1ccc(C(=O)NCC(=O)NCC(=O)OCC(=O)c2ccc(F)cc2)cc1	HSF1 inh -62 (no result: Rad51 HR inh)
O=C1NC(=O)c2cc(NC(=O)C3COc4ccccc4O3)ccc21 (configuration not stated)	MDM2 E3 inh 43
O=C(CN(C(=O)c1csnn1)c1ccc(Cl)cc1)NCc1ccc2c(c1)OCO2	none (no result: HSV replic up, MDM2 E3 inh, Hsp70 activator, Rad51 HR inh)
COCC(C)NC(=O)/C(=C/c1ccccc1)c1ccccc1 (configuration not stated)	HSF-1 act 60.1
CN(CCc1cn[nH]c1)Cc1nc(C(c2ccccc2)c2ccccc2)no1	none
COc1ccccc1/C=C/C(=O)c1cc(Br)ccc1OC(=O)c1ccco1	HSF-1 act 103 (no result: HSV replic up, MDM2 E3 inh, Rad51 HR inh)
Nc1nc(-c2cc(O)ccc2[N+](=O)[O-])cc(-c2ccccc2)c1[N+](=O)[O-]	none (no result: HSV replic up, MDM2 E3 inh, Hsp70 activator, Rad51 HR inh)
O=C(CCl)N=c1sccn1Cc1ccc(Cl)cc1Cl	HSF1 inh -98
CCOC(=O)c1ccc(NC(=S)N(Cc2cccnc2)Cc2ccco2)cc1	none
Cc1ccc(C(=O)N2CCCC(Nc3ccc(F)cc3)C2)cc1C (configuration not stated)	HSF1 inh -70.6 (no result: HSV replic up, MDM2 E3 inh, Hsp70 activator, Rad51 HR inh)
CCN(C(=O)CN1C(=O)COc2ccc(S(=O)(=O)N3CCCCCC3)cc21)c1cccc(C)c1	none (no result: HSV replic up, MDM2 E3 inh, Hsp70 activator, Rad51 HR inh)
Fc1ccc(/C=C2\CCCC3=C2Nc2ncnn2C3c2ccc(F)cc2)cc1 (configuration not stated)	HSF-1 act 98
O=C(/C=C/c1ccccc1)Nc1ccc(CN2CCOCC2)cc1	none
